# PG9 binder: binds the HIV-1 gp120 antibody PG9 | TR-FRET gp120-PG9 antibody binding | inhibition, % at 6.7 µM | 360,000 compounds, 0.43% hits; in the data active = inhibition above about 8.5%
# MC4R antagonist: blocks human MC4R cAMP signaling; 360,000 compounds, 0.48% hits; MC4R-expressing cells, MTII-stimulated cAMP, LANCE TR-FRET; AID 540295; inhibition, % at 6.5 µM;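 active = inhibition above its plate's cutoff, the mean of tested wells on that plate plus 3 SD, cut at about 29% in these data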;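 note: 0% = Melanotan II alone and 100% = Melanotan II plus saturating MCL0020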
#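 System: U2OS cells stably expressing human melanocortin 4 receptor (MC4R). Reagent: Melanotan II challenge after compound preincubation. Doses: 6.5 µM. Times: 30-min compound, 1-h challenge, 1-h detection, room temperature. Measured by: TR-FRET with Eu-cAMP and labeled anti-cAMP, 671 nm. Replicates: singlicate.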
# MC4R ag barr: human MC4R agonism via beta-arrestin | U2OS MC4R beta-arrestin complementation, luminescence; percent of melanotan II response, DMSO zero | activation, % at 8.9 µM | 360,000 compounds, 0.98% hits;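 active = activation above a per-plate cutoff, the mean activation of sample wells on that plate plus 3 SD, cut at about 8% in these data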
# NTR1 agonist: activates human neurotensin receptor 1; NTR1-U2OS beta-arrestin-GFP spot imaging, agonist mode; activation, % at 20 µM; 330,000 compounds, 0.17% hits; AID 493036;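 active = activation at or above 40% of the spot to cytoplasm intensity ratio, with at least 20 cells analyzed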;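 note: 0% = DMSO without peptide and 100% = 100 nM NTR1 peptide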
# Target sequence (P30989 whole entry, looked up): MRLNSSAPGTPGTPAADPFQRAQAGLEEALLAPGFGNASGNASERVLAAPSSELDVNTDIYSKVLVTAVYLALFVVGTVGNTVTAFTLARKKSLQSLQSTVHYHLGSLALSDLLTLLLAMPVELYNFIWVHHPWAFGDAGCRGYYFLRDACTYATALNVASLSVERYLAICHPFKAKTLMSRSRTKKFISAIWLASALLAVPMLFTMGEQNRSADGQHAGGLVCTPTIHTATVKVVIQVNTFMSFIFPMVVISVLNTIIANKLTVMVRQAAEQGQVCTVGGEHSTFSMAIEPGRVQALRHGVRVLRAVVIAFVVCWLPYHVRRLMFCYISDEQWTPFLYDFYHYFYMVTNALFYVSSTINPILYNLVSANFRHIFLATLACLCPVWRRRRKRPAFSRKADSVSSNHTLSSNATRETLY
# Rev-erbA mod: modulates human Rev-erb alpha binding to DNA; Rev-erbα–FITC-DNA binding, fluorescence polarization, 90 min; activity, % at 10 µM; 370,000 compounds, 0.79% hits;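 active = activity above about 14%, limit read from the data; passing the limit was not always enough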;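 note: 0% = DMSO wells with 35 nM protein and 100% = DMSO wells with 750 nM protein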
# Rev-erbA confirm: confirmation of modulators of human Rev-erb alpha DNA binding. shares compounds with Rev-erbA mod. Rev-erb alpha FITC-DNA binding, fluorescence polarization, 90 min. activation, % at 25 µM. 3,000 compounds, 61% hits. AID 1259319;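 active = activation at or above a set limit, or at least 3 SD above the negative control mean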;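 note: 0% = 35 nM protein with DMSO and 100% = 750 nM protein high control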
# RORg counter: RORgamma DNA-binding activity, dose-response counter-screen | IC50, µM | shares compounds with Rev-erbA mod | 910 compounds, 8% hits | purified RORgamma protein-FITC-DNA binding, fluorescence polarization;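 active = Compounds whose fitted half-maximal concentration for disrupting protein-DNA binding is below 10 micromolar; the record names Rev-erb in its text, so the target is in doubt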
# Active calls of the source: *; i = inactive; nt = no result given. Only some compounds are listed: those with a hit (about 2.5% of all), similar ones and a draw of the others.
SMILES,PG9 binder,MC4R antagonist,MC4R ag barr,NTR1 agonist,Rev-erbA mod,Rev-erbA confirm,others
Cc1cc(/C=C2\C(=N)N3C(SCc4ccccc4)=NSC3=NC2=O)c(C)n1Cc1ccccc1,-2.4,2.5,-1.9,2.4,73.5*,41.3*,
COC(=O)c1cc2cc(Cl)ccc2nc1SC,1.0,-8.3,1.5,3.3,97.8*,53.0*,RORg counter=i
CCc1nn(CC(=O)NCCCc2ccccc2)c(=O)c2cc3c(OC)cccc3n12,0.2,1.6,-1.5,0.1,30.6*,3.7,
COc1cc2c(cc1OC)C1(Nc3c-2c(C)nn3-c2ccccc2)C(=O)Nc2ccccc21 (stereo not drawn),-0.5,3.5,-0.6,6.7,18.3*,3.2,
COC(=O)[C@]1(Cc2ccccc2)N[C@H](c2ccc(-c3cc(C(C)=O)cs3)cc2)[C@@H]2C(=O)N(C)C(=O)[C@@H]21,2.5,1.4,0.4,10.8,23.2*,12.3,
Cc1cn2c(=O)c3ncn(C4OC(CO)C(O)C4O)c3n(C)c2n1 (stereo not drawn),1.1,nt,nt,nt,-3.3,nt,
N#Cc1nc(-c2ccc(OCc3ccccc3)cc2)oc1NCc1cccnc1,-3.7,-3.0,1.6,2.8,-1.9,nt,
COc1ccc(OC)c(C(=O)CSc2nc3c(c(=O)n(C)c(=O)n3C)n2C(C)C)c1,-0.9,8.0,-0.7,nt,37.4*,4.5,
Cc1nc(=S)c2ccccc2[nH]1,-1.0,3.6,1.4,-0.4,-2.2,nt,
O=C(CSc1nnc(-c2cccnc2)n1-c1ccc(Cl)cc1)Nc1ccccc1-c1ccccc1,nt,nt,nt,nt,-2.5,nt,
CC1=NN(c2ccccc2)C(=O)C1CCC#N (stereo not drawn),-1.3,6.1,-3.5,nt,-0.8,nt,
CCC[C@H](/C=C/C(=O)OC(C)(C)C)Sc1ccc(N)cc1,nt,nt,nt,nt,3.3,nt,
COc1ccc(-c2nsc3c(N4CCCCC4)ncnc23)cc1,2.6,0.6,0.9,1.3,20.4*,0.9,
COc1cc(F)cc(-c2ccc3c(c2)c(-c2cccs2)c(-c2cc(OC)cc(OC)c2)n3C)c1,-2.7,-8.4,-1.4,3.2,3.6,nt,
COC(=O)C1=CC(=O)C=C(OC)[C@@]12Oc1cc(C)cc(OC)c1C2=O,nt,nt,nt,nt,14.2,nt,
COc1ccc(/C=C2/CN(Cc3ccc(OC)cc3OC)C3=NC(c4ccc5ccccc5c4)CC(=O)N32)cc1 (stereo not drawn),nt,nt,nt,nt,4.2,nt,
C/C(=C/c1oc2ccc(O)cc2c1[N+](=O)[O-])N(C)C,-19.2,-34.6,-4.2,2.2,22.5*,25.5*,
CC(C)(C)c1nc(SCC(=O)Nc2ccc3c(c2)OCCO3)c2ccccc2n1,2.6,-2.3,5.3,0.0,73.1*,35.4*,RORg counter=3.01*
CC(C)(C)NC(=O)c1cc2c(ccc3ccccc32)oc1=O,-0.2,22.3,0.0,1.8,37.2*,25.3*,
CCOC(=O)c1sc(NC(=O)c2cc3ccccc3o2)nc1C,2.9,3.6,-1.3,5.9,30.1*,4.9,
COc1ccc(OC)c(Nc2ncnc3ccc(Br)cc23)c1,-0.5,2.1,-0.2,0.4,59.1*,29.0*,
COc1cccc(NC(=O)NC2CCCCN(Cc3ccccc3C)C2=O)c1 (stereo not drawn),nt,nt,nt,nt,5.3,nt,
COC(=O)[C@H]1C[C@@]2(C#N)c3ccccc3N(C(=O)OC(C)(C)C)[C@H]2N1C(=O)OC(C)(C)C,nt,nt,nt,nt,4.6,nt,
CCOc1ccc(NC(=O)CSc2nc(C3CC3)nc3ccccc23)cc1,-1.6,1.1,7.0,0.6,129.3*,59.3*,RORg counter=>40
Cc1ccccc1CN(C)CCS(=O)(=O)c1cc(Cl)ccc1Cl,-2.3,-12.7,-3.1,2.8,16.5*,7.6,
SMILES,PG9 binder,MC4R antagonist,MC4R ag barr,NTR1 agonist,Rev-erbA mod,Rev-erbA confirm,others
CCN(CC)C(=O)CC[C@H]1CC[C@]2(CCCN(C(=O)c3ccco3)C2)O1,nt,nt,nt,nt,11.7,nt,
O=C1c2cccc3c(O)ccc(c23)C(=O)N1c1ccc(Cl)cc1,0.3,19.2,0.2,-3.0,59.9*,53.1*,RORg counter=9.4*
COC(=O)c1cccc(Cn2ccc3ccc(-c4ccc5ccn(C(=O)c6ccc(C)cc6)c5c4)cc32)c1,nt,nt,nt,nt,45.8*,63.9*,RORg counter=>40
C=CCn1c(SCC(=O)NCc2ccco2)nc2ccccc2c1=O,0.9,-2.8,0.2,0.1,-3.6,nt,
C[C@H](CO)N1C[C@H](C)[C@@H](CN(C)C(=O)NC2CCCCC2)OCc2cn(nn2)CCCC1=O,2.4,nt,nt,nt,1.4,nt,
COc1ccccc1-c1ccc2c(c1)C(C)(Cc1cc(Cl)ccc1C(F)(F)F)C(=O)N2 (stereo not drawn),-0.4,10.1,0.4,nt,43.0*,62.0*,RORg counter=i
CCOc1cc2[nH]c(=S)n(CCC(=O)N3CCc4ccccc4C3)c(=O)c2cc1OCC,0.6,0.3,1.3,-0.2,58.7*,62.0*,RORg counter=>40
Cc1ccccc1C(=O)N=c1ccn(-c2nc3ccccc3nc2NS(=O)(=O)c2ccc(F)cc2)cc1,-5.2,4.4,-0.5,-0.3,35.3*,91.8*,RORg counter=>40
COc1cc(OC)cc(-c2c(-c3cccs3)c3cc(-c4ccc(N(C)C)nc4)ccc3n2C)c1,1.2,0.8,-0.7,3.0,24.1*,1.2,
CC(C)(C)c1nn(-c2ccccc2)c2[nH]c(=O)c(CNCc3ccco3)cc12,-1.1,7.6,1.9,0.8,0.8,nt,
CCN[C@@H]1C[C@H](N)[C@@H](O[C@H]2OC(CN)=CC[C@H]2N)[C@H](O)[C@H]1OC1OC[C@](C)(O)[C@H](NC)[C@H]1O (stereo partly drawn),nt,nt,nt,nt,7.5,nt,
Cc1ccccc1C(=O)N1CCC(Oc2cccnc2)CC1,nt,nt,nt,nt,2.2,nt,
Cc1c(C(=O)NC2CCCCC2)sc2ncnc(N3CCN(c4ccccc4)CC3)c12,1.4,4.5,-1.2,0.9,39.2*,16.3,
Cc1ccccc1CNC(=O)C1C2C=CC3(CN(Cc4ccccc4)C(=O)C13)O2 (stereo not drawn),nt,nt,nt,nt,-6.2,nt,
O=C(CSc1nc2ccccc2nc1N1CCOCC1)N1CCN(c2cccc(C(F)(F)F)c2)CC1,nt,nt,nt,nt,-3.5,nt,
COC(=O)[C@]12C[C@H](CC(=O)N3CCOCC3)C(=O)N(Cc3ccc(Cl)cc3Cl)C1=C[C@H](C(C)(C)C)O[C@@H]2C,nt,nt,nt,nt,6.1,nt,
COC(=O)c1cccc(Cn2ccc3ccc(-c4ccc5ccn(C(=O)c6cccc(OC)c6)c5c4)cc32)c1,nt,nt,nt,nt,38.6*,53.9*,RORg counter=i
COc1ccc(Cl)cc1CC1(C)C(=O)Nc2ccc(-c3ccccc3OC)cc21 (stereo not drawn),-1.2,5.4,-0.1,nt,49.5*,55.4*,RORg counter=>40
Cc1nc(NC(=O)COc2ccccc2)sc1C(=O)Nc1cccc(Cl)c1,0.4,4.6,4.9,2.7,16.8,nt,
O=C(CN1C(=O)NC2(CCOc3ccccc32)C1=O)c1ccc(Cl)cc1 (stereo not drawn),1.4,10.1,-1.4,-0.1,-0.4,nt,
NC(=O)c1ncn([C@@H]2O[C@H](C(=O)N[C@H](Cc3ccccc3)C(=O)N3CCN(CC(=O)Nc4ccccn4)CC3)[C@@H](O)[C@H]2O)n1,-1.2,nt,nt,nt,-2.6,nt,
CCC(CC)C1=NN2C(=N)/C(=C\c3cc(C)n(-c4cccc(C)c4)c3C)C(=O)N=C2S1,-2.7,5.8,2.3,7.4,32.0*,-7.1,
CCOC(=O)[C@@]12CN(C(=O)OC(C)(C)C)CC=C1N(Cc1ccc(OC)cc1)C(=O)[C@H]2CC(=O)N1CCSCC1,nt,nt,nt,nt,1.8,nt,
CCCCCCCCCCCCCCCCCC(=O)OCC(O)[C@H]1OC[C@H](O)[C@H]1O (stereo partly drawn),nt,nt,nt,nt,0.8,nt,
